From ChEMBL document CHEMBL3297735, “Optimization of troglitazone derivatives as potent anti-proliferative agents: towards more active and less toxic compounds” (Eur J Med Chem, 2014)

What was measured:
[1] = Cytotoxicity against human MiaPaCa cells assessed as cell viability at 10 uM after 72 hrs by MTS assay in presence of 10% fetal calf serum relative to control; format: functional; details: MIA PaCa-2, 72 h, read-out: Activity
MDA-MB-231 = assay: Cytotoxicity against human MDA-MB-231 cells assessed as cell viability at 10 uM after 72 hrs by MTS assay in presence of 10% fetal calf serum relative to control; format: functional; details: MDA-MB-231, 72 h, read-out: Activity
Procedure, shortened: (§1)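 Cells were grown in RPMI with L-glutamine, 10% FCS, penicillin/streptomycin and fungizone at 37 °C under 5% CO2. Wells were seeded with 1900 cells for MCF-7 or 1300 cells for MDA-MB-231. After 24 h, compound was added from a 10 mM DMSO stock (final DMSO 1%) for 72 h, with DMSO-only controls. Viable cells were read by MTS at 490 nm and expressed as % of untreated. Mean ± SEM, N = 3.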

HepG2 = assay: Cytotoxicity against human HepG2 cells assessed as cell viability at 10 uM after 72 hrs by MTS assay in presence of 10% fetal calf serum relative to control; format: functional; details: HepG2, 72 h, read-out: Activity
PC-3 = assay: Cytotoxicity against human PC3 cells assessed as cell viability at 10 uM after 72 hrs by MTS assay in presence of 10% fetal calf serum relative to control; format: functional; details: PC-3, 72 h, read-out: Activity
[2] = Cytotoxicity against human MDA435 cells assessed as cell viability at 10 uM after 72 hrs by MTS assay in presence of 10% fetal calf serum relative to control; format: functional; details: MDA-MB-435, 72 h, read-out: Activity
MCF7 = assay: Cytotoxicity against human MCF7 cells assessed as cell viability at 10 uM after 72 hrs by MTS assay in presence of 10% fetal calf serum relative to control; format: functional; details: MCF7, 72 h, read-out: Activity; procedure, shortened: as §1
LNCaP = assay: Cytotoxicity against human LNCAP cells assessed as cell viability at 10 uM after 72 hrs by MTS assay in presence of 10% fetal calf serum relative to control; format: functional; details: read-out: Activity
HCT-116 = assay: Cytotoxicity against human HCT116 cells assessed as cell viability at 10 uM after 72 hrs by MTS assay in presence of 10% fetal calf serum relative to control; format: functional; details: HCT-116, 72 h, read-out: Activity
[3] = Cytotoxicity against human hepatocytes assessed as cell viability at 100 uM after 90 mins by MTT assay relative to control; format: cell-based, Hepatocyte; details: read-out: Activity
Procedure, shortened: (§2)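 Cryopreserved human hepatocytes were plated at 0.1 × 10⁶ cells/well and exposed to compound for 90 min. MTT was then added for 30 min at 37 °C, plates were centrifuged, and formazan was dissolved in DMSO. Absorbance was read at 595 nm. Surviving cells are expressed as % of non-treated cells ± SEM.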

[4] = Cytotoxicity against human hepatocytes assessed as cell viability at 200 uM after 90 mins by MTT assay relative to control; format: cell-based, Hepatocyte; details: read-out: Activity; procedure, shortened: as §2

Row | Structure (SMILES) | viability at 10 µM [1] [%] | viability at 10 µM (MDA-MB-231) [%] | viability at 10 µM (HepG2) [%] | viability at 10 µM (PC-3) [%] | viability at 10 µM [2] [%] | viability at 10 µM (MCF7) [%] | viability at 10 µM (LNCaP) [%] | viability at 10 µM (HCT-116) [%] | viability at 1.5 h, 100 µM [3] [%] | viability at 1.5 h, 200 µM [4] [%]
1 | O=C1S/C(=C\c2ccccc2)C(=O)N1Cc1ccccc1 | 88.8 | 81.6 | 85 | 82.4 | 89.9 | 95.6 | 90.8 | 85.4 | – | –
2 | Cc1c(C)c2c(c(C)c1OC(=O)CCCCCCCNC(=O)OC(C)(C)C)CCC(C)(COc1ccc(/C=C3\SC(=O)NC3=O)cc1)O2 (stereo not drawn) | 53.8 | 42.2 | 18.4 | 62 | 51.5 | 62.5 | 21.1 | 37 | 79.3 | 74.7
3 | CC1(CN2C(=O)S/C(=C\c3cc(Br)c(O)c(Br)c3)C2=O)CCCCC1 | 34.7 | 46.9 | 25.8 | 52.9 | 30.6 | 23.8 | 18.8 | 13 | 42.1 | 30.3
4 | O=C1S/C(=C\c2ccc(O)cc2)C(=O)N1Cc1ccccc1 | 25.6 | 24.5 | 54.5 | 65.8 | 30.9 | 43.9 | 77.6 | 29.8 | 40.8 | 18
5 | O=C1S/C(=C\c2ccc(Cl)cc2)C(=O)N1Cc1ccccc1 | 88.3 | 73 | 79.3 | 95.5 | 88.8 | 100 | 85.5 | 84 | – | –
6 | O=C1S/C(=C\c2ccc([N+](=O)[O-])cc2)C(=O)N1Cc1ccccc1 | 84.9 | 64.6 | 79.4 | 72.3 | 86 | 80.2 | 77.9 | 93.9 | – | –
7 | COc1ccc(/C=C2\SC(=O)N(Cc3ccccc3)C2=O)cc1 | 99.3 | 89.5 | 87.9 | 91.4 | 92.7 | 100 | 100 | 82.1 | – | –
8 | COc1cc(/C=C2\SC(=O)N(Cc3ccccc3)C2=O)cc(OC)c1OC | 69.8 | 51.5 | 63.8 | 67.9 | 78.8 | 74.7 | 76.2 | 55.9 | – | –
9 | O=C1S/C(=C\c2ccc(O)cc2)C(=O)N1C/C=C/c1ccccc1 | 16.2 | 8.7 | 41.3 | 57.1 | 18.3 | 35 | 63.4 | 17.4 | 88.8 | 62.7
10 | CC(C)(C)OC(=O)c1ccccc1-c1ccc(CN2C(=O)S/C(=C\c3ccc(O)cc3)C2=O)cc1 | 59.9 | 51.9 | 22.8 | 49.9 | 66.8 | 80.3 | 32.4 | 61.6 | – | –
11 | O=C(O)c1ccccc1-c1ccc(CN2C(=O)S/C(=C\c3ccc(O)cc3)C2=O)cc1 | 99.3 | 94.9 | 89.8 | 95.6 | 100 | 99.6 | 90.1 | 97.6 | – | –
12 | Cc1c(C)c2c(c(C)c1O)CCC(C)(/C=C1\SC(=O)N(Cc3ccccc3)C1=O)O2 (racemic) | 80.7 | 88 | 71.5 | 83.4 | 75.7 | 94.2 | 84.6 | 81 | – | –
13 | Cc1c(C)c2c(c(C)c1O)CCC(C)(COc1ccc(/C=C3\SC(=O)N(Cc4ccccc4)C3=O)cc1)O2 (racemic) | 100 | 76.4 | 63.2 | 100 | 88.7 | 85.3 | 85.7 | 43 | – | –
14 | Cc1c(C)c2c(c(C)c1O)CCC(C)(COc1ccc(/C=C3\SC(=O)N(C)C3=O)cc1)O2 (racemic) | 80.2 | 64.3 | 60.3 | 85.5 | 94.7 | 100 | 66.8 | 68.4 | 147 | 127
15 | Cc1c(C)c2c(c(C)c1OC(=O)CCCCCCCN)CCC(C)(COc1ccc(/C=C3\SC(=O)N(C)C3=O)cc1)O2 (racemic) | 0 | 0 | 7.9 | 2.4 | 0 | 0 | 9.3 | 0.6 | 84.5 | 54.4
16 | Cc1c(C)c2c(c(C)c1CCCCCCNC(=O)OC(C)(C)C)CCC(C)(COc1ccc(/C=C3\SC(=O)NC3=O)cc1)O2 (racemic) | 69.7 | 49.3 | 22.7 | 73.7 | 60.9 | 75.5 | 32.2 | 45.2 | 85.1 | 80.3
17 | Cc1c(C)c2c(c(C)c1OC(=O)OC(C)(C)C)CCC(C)(CN1C(=O)S/C(=C\c3ccc(O)cc3)C1=O)O2 (racemic) | 72.2 | 57.9 | 23.4 | 85.1 | 66 | 85.7 | 55 | 30.1 | 65.1 | 37.8
18 | Cc1c(C)c2c(c(C)c1O)CCC(C)(CN1C(=O)S/C(=C\c3ccc(O)cc3)C1=O)O2 (racemic) | 0 | 4.8 | 20.8 | 36.3 | 13.4 | 5.2 | 48.9 | 5.3 | 110 | 103
19 | CCOC(=O)C1(C)CCc2c(C)c(/C=C3\SC(=O)N(Cc4ccccc4)C3=O)c(C)c(C)c2O1 (racemic) | 86 | 68.8 | 69.2 | 98.3 | 81.4 | 97.2 | 87.5 | 88 | – | –
20 | Cc1c(C)c2c(c(C)c1OC(=O)OC(C)(C)C)CCC(C)(/C=C1\SC(=O)N(Cc3ccccc3)C1=O)O2 (racemic) | 75.3 | 75.4 | 76.3 | 82.4 | 67.6 | 76.5 | 96.2 | 90.5 | – | –
21 | Cc1c(C)c2c(c(C)c1O)CCC(C)(COc1ccc(CC3SC(=O)NC3=O)cc1)O2 (stereo not drawn) [TROGLITAZONE] | 98.3 | 88.1 | 85.8 | 86.2 | 87.8 | 96.7 | 82.8 | 90.7 | 52.2 | 22.5
